Source: PubChem (The Scripps Research Institute Molecular Screening Center)
The list is not random: actives were taken first. Their share in the collection is about 2%.
GPR7 antag: human neuropeptides B/W receptor 1 antagonism; 1.1% of 290,000 active; GPR7-expressing cells, fluorescence antagonist assay; inhibition, % at 4.4 µM; P48145; in the data active = inhibition above about 16%, passing the limit was not always enough;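 also: cells stimulated with the agonist NPW; 0% = agonist with vehicle and 100% = vehicle without agonist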
Target sequence (P48145 whole entry, looked up): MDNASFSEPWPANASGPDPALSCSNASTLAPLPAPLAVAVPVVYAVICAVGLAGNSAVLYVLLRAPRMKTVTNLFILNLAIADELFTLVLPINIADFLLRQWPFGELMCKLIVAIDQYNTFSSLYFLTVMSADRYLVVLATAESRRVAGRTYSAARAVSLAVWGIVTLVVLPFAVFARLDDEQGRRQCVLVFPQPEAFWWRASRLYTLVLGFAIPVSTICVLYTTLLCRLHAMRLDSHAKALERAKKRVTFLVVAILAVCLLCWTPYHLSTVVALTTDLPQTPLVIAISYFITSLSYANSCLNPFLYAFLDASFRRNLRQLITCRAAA
DNA FID counter-1: fluorescent intercalator displacement, NS3 helicase counter-screen; DNA fluorescent intercalator displacement, fluorescence; inhibition, % at 7.9 µM; 0.17% of 290,000 active; AID 1845; in the data active = inhibition above about 37%;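 also: 0% = vehicle and 100% = reference compound; higher means more ethidium bromide displaced from hairpin DNA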
ZTA counter: counter-screen for EBNA-1 inhibitors: inhibitors of Epstein-Barr virus ZTA; P03206; ZTA-DNA binding, fluorescence polarization; inhibition, % at 11 µM; 0.15% of 320,000 active; AID 2234; in the data active = inhibition above about 33%
Target sequence (P03206 whole entry, looked up): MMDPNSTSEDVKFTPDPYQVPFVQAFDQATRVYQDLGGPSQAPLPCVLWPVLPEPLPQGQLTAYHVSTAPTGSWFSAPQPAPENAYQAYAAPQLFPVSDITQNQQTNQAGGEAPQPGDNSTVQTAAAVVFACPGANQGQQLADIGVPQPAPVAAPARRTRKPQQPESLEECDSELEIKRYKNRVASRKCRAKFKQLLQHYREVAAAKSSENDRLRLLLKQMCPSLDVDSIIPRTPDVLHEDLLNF
HCV NS3 hel inh: HCV NS3 helicase inhibition | NS3 helicase DNA unwinding, Cy5 molecular beacon fluorescence | inhibition, % at 10.9 µM | 0.56% of 290,000 active | AID 1800;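 active = inhibition above the mean of all tested compounds plus 3 SD, set per campaign, cut at about 35% in these data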;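 also: 0% = DMSO wells and 100% = thioflavine S control wells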
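Compound dosing – single dose, 10.9 µM nominal final, DMSO 0.8% final · System – NS3 helicase fragment of HCV · Buffer or medium – MOPS pH 6.5, MgCl2, DTT, Tween20, BSA · Signal – Cy5 beacon fluorescence read at start and 1 h · Also added – annealed dual-labelled DNA beacon duplex, ATP-started · Schedule – 1 h at 25 °C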
EBNA-1 inhibitor: blocks EBNA-1 binding to DNA. 0.34% of 300,000 active. AID 1950. inhibition, % at 14.8 µM. EBNA-1 DNA binding, fluorescence polarization; in the data active = inhibition above about 28%
NS3 hel confirm: HCV NS3 helicase inhibition, confirmation assay | NS3 helicase DNA unwinding, Cy5 molecular beacon fluorescence | inhibition, % at 10.9 µM | 31% of 1,600 active | shares compounds with HCV NS3 hel inh;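 active = inhibition above the mean of all tested compounds plus 3 SD, cutoff set per campaign, cut at about 36% in these data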
DNA FID counter-2: intercalator displacement, NS3 helicase counter-screen. shares compounds with HCV NS3 hel inh. DNA fluorescent intercalator displacement, fluorescence. 4% of 1,600 active. inhibition, % at 7.9 µM; in the data active = inhibition above about 37%;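 also: 0% = vehicle and 100% = reference compound; higher means more displacement of ethidium bromide from the DNA hairpin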
FID counter DR: counter-screen for HCV NS3 helicase inhibitors: DNA intercalator displacement dose response; shares compounds with HCV NS3 hel inh; fluorescent intercalator displacement from DNA, fluorescence; IC50, µM; 120 tested, under 10 active
GPR7 antag cf: confirmation of human GPR7 antagonists; 52% of 2,400 active; AID 1952; inhibition, % at 4.4 µM; shares compounds with GPR7 antag; GPR7-expressing cells, calcium fluorescence antagonist mode; in the data active = inhibition above about 24%;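 also: stimulated with the GPR7 agonist NPW; 0% = agonist plus vehicle and 100% = vehicle alone without agonist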
MCHR1 antagonist: counter-screen for GPR7 antagonists: antagonists of human MCHR1; MCHR1-expressing cells, fluorescence antagonist assay; inhibition, % at 4.4 µM; shares compounds with GPR7 antag; AID 2148; 62% of 2,400 active; in the data active = inhibition above about 22%;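 also: 0% = vehicle with agonist and 100% = vehicle without agonist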
ZTA inh confirm: EBV ZTA DNA binding inhibition, confirmation; shares compounds with ZTA counter; inhibition, % at 11.1 µM; 30% of 320 active; Zta-ZRE DNA binding, fluorescence polarization;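 active = mean inhibition across triplicate runs above the hit threshold derived for the original primary screen, cut at about 33% in these data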;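 also: 0% = Zta with DMSO and 100% = wells lacking Zta protein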
EBNA-1 counter: EBNA-1 DNA binding inhibition, counter-screen for ZTA; shares compounds with ZTA counter; fluorescence polarization; inhibition, % at 14.8 µM; 320 tested, under 10 active; AID 2362
* hit, by the source's call; · = no result shown; + = active, no number. Unless noted, no rule for the calls is given here.

SMILES	GPR7 antag	DNA FID counter-1	ZTA counter	HCV NS3 hel inh	EBNA-1 inhibitor	NS3 hel confirm	DNA FID counter-2	others
CCC(C)(C(=O)NC1CCCCC1)N(Cc1ccco1)C(=O)c1ccc2c(c1)OCO2 (stereo unspecified)	34.4*	-37.0	13.7	36.4*	8.8	-2.9	-36.4	GPR7 antag cf=34.4*;MCHR1 antagonist=11.7
O=C(COC(=O)c1cc(-c2ccco2)nc2ccccc12)NCc1ccc2c(c1)OCO2	12.1	-23.2	5.6	41.4*	4.3	85.7*	54.1*
COCCn1nnnc1C(c1cccc(C#N)c1)N1CCCCCC1 (stereo unspecified)	-10.4	-10.8	2.5	0.4	7.5	·	·
O=C(NNC(=O)c1cccs1)c1ccc(Cl)nc1	·	·	10.1	·	-0.4	·	·
Cc1cccc(C)c1Nc1nnc(SC/C(O)=C(\C#N)c2nc3ccccc3[nH]2)s1	-4.5	-24.3	2.8	12.7	-3.0	·	·
NNS(=O)(=O)c1ccc2c(c1)Cc1cc(S(=O)(=O)NN)ccc1-2	-8.6	4.4	11.8	39.3*	5.0	-17.2	2.4
Cc1cc2oc(=O)cc(Cn3ccnc3)c2cc1Cl	-6.8	-5.5	-2.4	8.3	2.8	·	·
O=[N+]([O-])c1ccc(/C=C/c2ccc3cccc(O)c3n2)cc1	25.3	-6.8	21.7	50.0*	-1.2	3.9	6.8
O=C(NCC(c1ccco1)N1CCc2ccccc2C1)C(=O)Nc1ccccc1 (stereo unspecified)	·	·	1.7	·	-23.9	·	·
O=C1c2ccccc2-c2onc3ccc(NCc4ccco4)c1c23	-7.7	-7.5	83.4*	40.8*	17.7	21.1	-88.4	ZTA inh confirm=45.5*;EBNA-1 counter=14.9
Cc1ccc(-c2nnn(CC(=O)O)n2)cc1	4.6	1.2	15.6	14.1	11.8	·	·
CC(=O)c1ccc(S(=O)(=O)N2CCN(CC(=O)Nc3ccccc3C(=O)NC3CC3)CC2)cc1	·	·	0.1	·	·	·	·
O=C(CSc1ccc(F)cc1)NCC1(N2CCOCC2)CCCCC1	·	·	1.8	·	-4.5	·	·
CC1=NN(c2ccccc2)C(=O)C1C=Nc1ccc(N(C)C)cc1 (stereo unspecified)	-6.5	-7.7	+	44.1*	82.3*	-0.9	0.9
CC(=O)OCCNc1cc(SCc2ccco2)c2nonc2c1[N+](=O)[O-]	-7.6	0.5	7.2	46.9*	-2.1	-17.1	19.5
O=C(CSc1ccc2c(c1)OCCO2)NCc1ccccc1	2.4	-10.5	12.3	-0.9	-7.6	·	·
CCOC(=O)/C(=C\c1ccc([N+](=O)[O-])o1)NC(=O)c1ccccc1	-12.2	-24.6	5.0	30.1	9.1	·	·
CCN1CCN(CC(=O)Nc2ccc(S(=O)(=O)N3C(C)CCCC3C)cc2)CC1 (stereo unspecified)	22.4	19.3	7.8	20.6	-4.2	·	·
Cc1c(C(=O)c2ccc(F)cc2F)c2ccccn2c1CCC#N	4.4	-3.2	-19.6	49.0*	-9.4	-7.3	14.1
COc1ccc2[nH]c3c(=O)n(CCCC(=O)NC4CCCCC4C)c(=S)[nH]c3c2c1 (stereo unspecified)	22.0*	-26.2	-5.6	41.6*	-15.6	39.7*	-10.9	FID counter DR=>79.4;GPR7 antag cf=-4.2;MCHR1 antagonist=-2.2
O=C(O)c1ccc2c(c1)C(=O)/C(=C\c1ccco1)C2=O	-9.3	-0.9	61.5*	62.5*	-4.4	-14.8	10.8	ZTA inh confirm=63.1*;EBNA-1 counter=9.1
Cn1c(SCC(=O)NC2CC2)nnc1-c1ccc(Cl)cc1	·	·	-19.2	·	·	·	·
CC(=O)c1sc2nc(CSc3nnnn3-c3ccccc3)[nH]c(=O)c2c1C	-1.2	13.2	1.2	36.5*	9.9	4.6	12.8
COc1cccc(NS(=O)(=O)c2ccc3c(c2)C2C=CCC2C(c2ccc(C(=O)O)cc2)N3)c1 (stereo unspecified)	-7.1	-0.2	38.5*	43.0*	-0.8	52.3*	41.9*	ZTA inh confirm=25.0;EBNA-1 counter=3.8
Cc1cc(C)nc(/N=C(\N)Nc2ccc(S(N)(=O)=O)cc2)n1	-5.6	-0.8	-4.6	3.1	-13.1	·	·
SMILES	GPR7 antag	DNA FID counter-1	ZTA counter	HCV NS3 hel inh	EBNA-1 inhibitor	NS3 hel confirm	DNA FID counter-2	others
NNC(=O)c1oc2nc(-c3ccco3)cc(-c3ccco3)c2c1N	-13.3	-7.2	11.2	50.9*	7.0	3.2	-26.2
CCOC(=O)C(=CNc1cc(Cl)c(-c2ccco2)c(Cl)c1)C(=O)OCC	-7.0	-14.1	5.6	46.5*	3.7	-5.2	-20.4
CC1=CC2=NC(=O)/C(=C/c3coc4ccc(Cl)cc4c3=O)C(=N)N2O1	21.4*	-3.2	1.1	41.9*	-7.0	-20.5	4.7	GPR7 antag cf=27.8*;MCHR1 antagonist=61.3*
NC(=O)c1ccccc1NC(=O)COc1ccc2c(c1)OCO2	8.0	-7.3	2.1	0.4	9.1	·	·
CCCc1nc(SCC(=O)O)c2sc(=S)n(-c3ccccc3)c2n1	-9.2	-19.4	7.5	36.8*	-6.2	1.2	-21.3
Cc1ccc(NC(=O)CSc2nnnn2-c2ccc3c(c2)OCO3)cc1C	-8.4	1.5	-15.1	8.1	-11.8	·	·
CC(=O)c1cccc(NS(=O)(=O)c2ccc(C(=O)Nc3ccccc3)cc2)c1	21.5*	-23.7	-5.5	41.6*	-6.5	-18.1	-1.9	GPR7 antag cf=28.9*;MCHR1 antagonist=49.6*
COCCOC(=O)c1[nH]c2c(c1C)C(=O)CC(c1ccco1)C2 (stereo unspecified)	23.9*	-10.4	6.3	46.9*	-6.9	-6.5	1.7	GPR7 antag cf=13.7;MCHR1 antagonist=35.6*
CC(=O)Oc1cc2cccc(OC(C)=O)c(=O)c2c(OC(C)=O)c1OC(C)=O	-8.8	-6.8	-7.5	53.2*	-4.5	-7.2	7.7
CC(C)CN(CCCNC(=O)CN1C(=O)COc2ccc(S(=O)(=O)N3CCOCC3)cc21)CC(C)C	2.3	4.2	3.6	18.7	4.6	·	·
Cc1ccc(-c2nc(=S)c3c(n2Cc2ccco2)CCCC3)cc1	16.9	-8.8	·	40.8*	·	18.3	-2.2
CC1(C)Oc2cc(N)c([N+](=O)[O-])cc2O1	-16.8	1.1	4.9	53.6*	-3.4	-12.9	3.9
